Common to all, as to format: functional
The species named for assay [1] is Homo sapiens. In words: Sweet character at a concentration of 1000 ppm (mean value).
Assay [2] is filed under the species Homo sapiens. In words: Sour character at a concentration of 1000 ppm (mean value).
The species entered for assay [3] is Homo sapiens. The assay is described as follows: Intensity calculated on a weight basis relative to an 85500 ppm sucrose solution at a concentration of 1000 ppm (mean value). In a few lines: (§1)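 Trained human panel tasted aqueous solutions of purity-checked (≥95 weight percent) compounds cleared for mutagenicity and mouse oral toxicity. Weight-basis intensity I_w = perceived intensity × (85500 ppm sucrose / compound concentration in ppm). The mean is reported with 2S_m limits; data deviating excessively at 95% confidence were rejected by the t-value method.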

The species entered for assay [4] is Homo sapiens. In words: Percentage of judgments reporting an aftertaste at a concentration of 1000 ppm and character thereof. An outline of the steps:
(§2)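 Trained judges tasted aqueous solutions of the compounds, which had to be ≥95 weight percent pure and to have passed mutagenicity and single oral dose toxicity screening. The value is the percentage of panel judgments reporting an aftertaste. Where given, its character is recorded as sweet, bitter or bitter-sweet.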

For assay [5], the species on record is Homo sapiens. In words: Bitter character at a concentration of 1000 ppm (mean value). An outline of the steps:
(§3)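 Trained human panel tasted aqueous solutions. Each judge reported whether there was an aftertaste and its character (sweet, bitter or bitter-sweet). The value is the percentage of judgments reporting a bitter aftertaste.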

Assay [6] is filed under the species Homo sapiens. The assay is described as follows: Sweet / Bitter character at a concentration of 1000 ppm (mean value); 75/25.
Assay [7] is filed under the species Homo sapiens. In words: Intensity calculated on a molar basis relative to a 0.25 M sucrose solution at a concentration of 1000 ppm (mean value). In a few lines: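 Panel-derived mean perceived intensity (Ip) converted to a molar basis by Im = Ip × (0.25 M / Y), where Y is the compound's molar concentration. Reference is a 0.25 M sucrose solution. Reported with limits of 2Sm.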

The species entered for assay [8] is Homo sapiens. In words: Number of taste judgments per compound.
The species named for assay [9] is Homo sapiens. The assay is described as follows: Salty character at a concentration of 1000 ppm (mean value).
Assay [10] is filed under the species Homo sapiens. In words: Experimentally determined perceived intensity of compound at a concentration of 1000 ppm (mean value). In a few lines:
(§4)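 Trained human sensory panel of judges tasted aqueous solutions of the compound. Samples had to be ≥95 weight % pure (HPLC, proton titration, Karl Fischer), non-mutagenic in five Salmonella typhimurium strains with and without microsomal activation, and non-toxic in a single-oral-dose mouse test. Perceived intensity (Ip) was read from time–intensity curves at 4- or 6-s intervals and averaged. Outliers at the 95% level were rejected by t-value. Values reported as mean (2Sm).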

Assay [11] is filed under the species Homo sapiens. In words: Other taste character at a concentration of 1000 ppm (mean value). An outline of the steps:
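Trained human panel tasted aqueous solutions of each compound. Aftertaste is scored as the percentage of judgments reporting one, with its character coded sweet (s), bitter (b) or bitter-sweet (bs).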

The species named for assay [12] is Homo sapiens. In words: Experimentally determined perceived intensity of compound at a concentration of 497 ppm (mean value). In a few lines: as §4
For assay [13], the species on record is Homo sapiens. The assay is described as follows: Other taste character at a concentration of 497 ppm (mean value). In a few lines: (§5)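 Trained human sensory panel (Swartz method) tasted dilute aqueous solutions of the compounds, which had to be ≥95 weight percent pure and free of mutagenicity and toxicity. Taste character is reported as the mean value with 2S_m limits. Data deviating excessively at the 95% confidence level were rejected by the t-value method.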

For assay [14], the species on record is Homo sapiens. In words: Sour character at a concentration of 497 ppm (mean value).
Assay [15] is filed under the species Homo sapiens. In words: Salty character at a concentration of 497 ppm (mean value).
For assay [16], the species on record is Homo sapiens. In words: Intensity calculated on a molar basis relative to a 0.25 M sucrose solution at a concentration of 497 ppm (mean value). In a few lines:
(§6)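 Trained human judges tasted aqueous solutions of the test compound; compounds were first required to be ≥95 weight percent pure and free of mutagenicity (five Salmonella typhimurium strains, ± microsomal activation) and of single oral dose mouse toxicity. Molar intensity I_m = perceived intensity × (0.25 M sucrose / compound molar concentration). The mean is reported with 2S_m limits; outliers were rejected at 95% confidence by t-value.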

For assay [17], the species on record is Homo sapiens. The assay is described as follows: Intensity calculated on a weight basis relative to an 85500 ppm sucrose solution at a concentration of 497 ppm (mean value). An outline of the steps:
as §1

The species named for assay [18] is Homo sapiens. In words: Sweet character at a concentration of 497 ppm (mean value).
The species entered for assay [19] is Homo sapiens. The assay is described as follows: Sweet / Bitter character at a concentration of 497 ppm (mean value); 0/100.
For assay [20], the species on record is Homo sapiens. The assay is described as follows: Percentage of judgments reporting an aftertaste at a concentration of 497 ppm and character thereof.
The species named for assay [21] is Homo sapiens. The assay is described as follows: Bitter character at a concentration of 497 ppm (mean value). An outline of the steps:
as §3

The species entered for assay [22] is Homo sapiens. The assay is described as follows: Sweet / Bitter character at a concentration of 251 ppm (mean value).
The species entered for assay [23] is Homo sapiens. The assay is described as follows: Sour character at a concentration of 251 ppm (mean value). An outline of the steps: as §5
The species entered for assay [24] is Homo sapiens. In words: Other taste character at a concentration of 251 ppm (mean value). An outline of the steps:
as §5

Assay [25] is filed under the species Homo sapiens. In words: Sweet character at a concentration of 251 ppm (mean value). In a few lines: as §5
The species entered for assay [26] is Homo sapiens. The assay is described as follows: Percentage of judgments reporting an aftertaste at a concentration of 251 ppm and character thereof; Bitter. In a few lines:
as §2

Assay [27] is filed under the species Homo sapiens. In words: Experimentally determined perceived intensity of compound at a concentration of 251 ppm (mean value). In a few lines:
as §4

Assay [28] is filed under the species Homo sapiens. In words: Intensity calculated on a molar basis relative to a 0.25 M sucrose solution at a concentration of 251 ppm (mean value). In a few lines:
as §6

The species named for assay [29] is Homo sapiens. In words: Salty character at a concentration of 251 ppm (mean value). An outline of the steps:
as §5

Assay [30] is filed under the species Homo sapiens. In words: Intensity calculated on a weight basis relative to an 85500 ppm sucrose solution at a concentration of 251 ppm (mean value). In a few lines:
as §1

The species entered for assay [31] is Homo sapiens. In words: Bitter character at a concentration of 251 ppm (mean value). In a few lines:
as §3

The species entered for assay [32] is Homo sapiens. The assay is described as follows: Other taste character at a concentration of 33.4 ppm (mean value). An outline of the steps: as §5
Assay [33] is filed under the species Homo sapiens. The assay is described as follows: Bitter character at a concentration of 33.4 ppm (mean value). In a few lines: as §3
For assay [34], the species on record is Homo sapiens. In words: Sweet / Bitter character at a concentration of 33.4 ppm (mean value); 66/34.
The species entered for assay [35] is Homo sapiens. In words: Intensity calculated on a molar basis relative to a 0.25 M sucrose solution at a concentration of 33.4 ppm (mean value). An outline of the steps: as §6
For assay [36], the species on record is Homo sapiens. The assay is described as follows: Percentage of judgments reporting an aftertaste at a concentration of 33.4 ppm and character thereof.
Assay [37] is filed under the species Homo sapiens. In words: Sweet character at a concentration of 33.4 ppm (mean value).
The species entered for assay [38] is Homo sapiens. The assay is described as follows: Intensity calculated on a weight basis relative to an 85500 ppm sucrose solution at a concentration of 33.4 ppm (mean value). In a few lines:
as §1

The species entered for assay [39] is Homo sapiens. In words: Salty character at a concentration of 33.4 ppm (mean value).
Assay [40] is filed under the species Homo sapiens. The assay is described as follows: Experimentally determined perceived intensity of compound at a concentration of 33.4 ppm (mean value). In a few lines:
as §4

Assay [41] is filed under the species Homo sapiens. In words: Sour character at a concentration of 33.4 ppm (mean value).

The structures appear in SMILES notation.

As for `COc1ccc(CCC(=O)c2c(O)cc(OCCN)cc2O)cc1O`, the Taste character in the assay listed under Homo sapiens [1] was 75; in the assay listed under Homo sapiens [2] it was 0; in the assay filed under Homo sapiens [5] it was 25; in the assay filed under Homo sapiens [6], 75; in the assay filed under Homo sapiens [9] it was 0; in the assay filed under Homo sapiens [11], 0. In addition, the IW in the assay filed under Homo sapiens [3] is listed as 86. For the same compound, the Judgments in the assay filed under Homo sapiens [4] worked out at 100; in the assay listed under Homo sapiens [8], 1. Further, in the assay listed under Homo sapiens [7], the IM was 87. This compound showed an IP in the assay listed under Homo sapiens [10] of 1.
In the case of `O=C([O-])COc1cc(O)c(C(=O)CCc2ccc3c(c2)OCO3)c(O)c1.[Na+]`, the IP in the assay filed under Homo sapiens [12] stood at 0.83. The Taste character in the assay filed under Homo sapiens [13] stood at 21; in the assay listed under Homo sapiens [14], 0; in the assay filed under Homo sapiens [15] it was 0; in the assay filed under Homo sapiens [18], 0; in the assay filed under Homo sapiens [19], 0; in the assay listed under Homo sapiens [21], 79. Moreover, in the assay filed under Homo sapiens [16], the IM is reported as 160. Besides, the IW in the assay listed under Homo sapiens [17] was 140. Further, the Judgments was determined as 12 in the assay listed under Homo sapiens [8] and 100 in the assay listed under Homo sapiens [20].
As to `COc1ccc(C2CC(=O)c3c(O)cc(OCC(=O)[O-])cc3O2)cc1O.[Na+]` (centres undefined), the Taste character in the assay filed under Homo sapiens [22] is reported as 16; in the assay filed under Homo sapiens [23] it was 0; in the assay filed under Homo sapiens [24], 7; in the assay listed under Homo sapiens [25] it was 15; in the assay listed under Homo sapiens [29] it was 0; in the assay listed under Homo sapiens [31] it was 78. Further, the results for the Judgments in the assay filed under Homo sapiens [26] and in the assay listed under Homo sapiens [8] were 100 and 12, respectively. The IP in the assay listed under Homo sapiens [27] was 0.79. Further, the IM in the assay listed under Homo sapiens [28] was 300. The IW in the assay listed under Homo sapiens [30] is 270.
Turning to `COc1ccc(C2CC(=O)c3c(O)cccc3O2)cc1O` (centres undefined), the Taste character in the assay filed under Homo sapiens [32] was found to be 0; in the assay listed under Homo sapiens [33], 32; in the assay listed under Homo sapiens [34], 66; in the assay filed under Homo sapiens [37], 62; in the assay listed under Homo sapiens [39], 0; in the assay filed under Homo sapiens [41] it was 6. Besides, in the assay filed under Homo sapiens [35], the IM is 1400. For the same compound, the Judgments in the assay filed under Homo sapiens [36] came out at 42; in the assay filed under Homo sapiens [8], 8. The IW in the assay listed under Homo sapiens [38] is on record as 1700. In the assay filed under Homo sapiens [40], this compound showed an IP of 0.68.

(Values after ChEMBL document CHEMBL1121813, “Dihydrochalcone sweeteners. A study of the atypical temporal phenomena” (1981).)
